ChEMBL document CHEMBL3860028, “Bioactive Phenanthrene and Bibenzyl Derivatives from the Stems of Dendrobium nobile” (J Nat Prod, 2016)
≈ marks a conversion by molar mass, not a printed value.

Tests used:
[1] = Antifungal activity against Exserohilum turcicum after 4 to 14 days by serial dilution method; format: functional; conditions: Setosphaeria turcica
Summary of the method: (§1)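 Fungal strains kept on potato dextrose agar. Antifungal activity tested following NCCLS recommendations, with MIC values as the read-out. Prochloraz served as positive control.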

Alternaria citri = experiment: Antifungal activity against Alternaria citri after 4 to 14 days by serial dilution method; format: functional
Summary of the method: (§2)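 Fungus maintained on potato dextrose agar. Antifungal activity determined as MIC following NCCLS (National […] for Clinical Laboratory Standards) recommendations, with prochloraz as the reference antifungal.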

[2] = Cytotoxicity against human MCF7 cells assessed as decrease in cell viability after 6 days by MTT assay; format: functional, cell-based; conditions: MCF7, 144 h
Summary of the method: (§3)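 Cell lines from College of Pharmacy, Hebei University, grown in DMEM with 5% fetal bovine serum at 37 °C under 5% CO2. Viability read by MTT method, IC50 values derived. Epirubicin served as positive control.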

[3] = Antifungal activity against Phytophthora parasitica var. nicotianae after 4 to 14 days by serial dilution method; format: functional; summary of the method: as §1
Alternaria brassicicola = experiment: Antifungal activity against Alternaria brassicicola after 4 to 14 days by serial dilution method; format: functional; summary of the method: as §1
[4] = Cytotoxicity against human HeLa cells assessed as decrease in cell viability after 6 days by MTT assay; format: functional, cell-based; conditions: 144 h; summary of the method: as §3
[5] = Antifungal activity against Ceratocystis paradoxa moreau after 4 to 14 days by serial dilution method; format: functional; conditions: Thielaviopsis; summary of the method: as §1
Colletotrichum truncatum = experiment: Antifungal activity against Colletotrichum capsici after 4 to 14 days by serial dilution method; format: functional; summary of the method: as §1
[6] = Antifungal activity against Bipolaris oryzae after 4 to 14 days by serial dilution method; format: functional; summary of the method: as §2
[7] = Antifungal activity against Diaporthe medusaea nitschke after 4 to 14 days by serial dilution method; format: functional; conditions: Diaporthe rudis; summary of the method: as §1
[8] = Antifungal activity against Pestallozzia theae after 4 to 14 days by serial dilution method; format: functional; summary of the method: as §1
[9] = Cytotoxicity against human A549 cells assessed as decrease in cell viability after 6 days by MTT assay; format: functional, cell-based; conditions: A549, 144 h; summary of the method: as §3

Structure (SMILES)	MIC [1] [µM]	MIC (Alternaria citri) [µM]	IC50 [2] [µM]	MIC [3] [µM]	MIC (Alternaria brassicicola) [µM]	IC50 [4] [µM]	MIC [5] [µM]	MIC (Colletotrichum truncatum) [µM]	MIC [6] [µM]	MIC [7] [µM]	MIC [8] [µM]	IC50 [9] [µM]
COc1cc(O)cc(CCc2cccc(O)c2)c1 [BATATASIN III]	102 (≈ 25 µg/mL)	102 (≈ 25 µg/mL)	> 10	205 (≈ 50.1 µg/mL)	102 (≈ 25 µg/mL)	> 10	102 (≈ 25 µg/mL)	102 (≈ 25 µg/mL)	102 (≈ 25 µg/mL)	205 (≈ 50.1 µg/mL)	205 (≈ 50.1 µg/mL)	> 10
COc1cc(O)cc2ccc3c(-c4c(O)cc(OC)c5c4ccc4cccc(O)c45)ccc(O)c3c12	> 400	> 400	> 10	> 400	> 400	> 10	> 400	> 400	> 400	> 400	> 400	> 10
Oc1cccc(CCc2cc(O)cc(O)c2)c1	109 (≈ 25 µg/mL)	109 (≈ 25 µg/mL)	> 10	218 (≈ 50.1 µg/mL)	> 400	> 10	109 (≈ 25 µg/mL)	109 (≈ 25 µg/mL)	109 (≈ 25 µg/mL)	217 (≈ 50.1 µg/mL)	217 (≈ 50.1 µg/mL)	> 10
COC1=CC(=O)C[C@H]2CCc3cccc(O)c3[C@@]12O	> 400	> 400	> 10	> 400	> 400	> 10	> 400	> 400	> 400	> 400	> 400	> 10
COC1=CC(=O)C[C@H]2CC(=O)c3cccc(O)c3[C@@]12O	> 400	> 400	> 10	> 400	> 400	> 10	> 400	> 400	> 400	> 400	> 400	> 10
COC1=CC(=O)C[C@@]2(CCc3cccc(O)c32)C1=O	> 400	> 400	9.4	> 400	> 400	9.8	> 400	> 400	> 400	> 400	> 400	9.9
COc1cc(O)c2c(c1-c1c(OC)cc(O)c3c1CCc1cc(O)ccc1-3)CCc1cc(O)ccc1-2	> 400	> 400	> 10	> 400	> 400	> 10	> 400	> 400	> 400	> 400	> 400	> 10
COc1c(O)cc2c(c1OC)-c1ccc(O)cc1CC2 [ERIANTHRIDIN]	> 400	> 400	> 10	> 400	> 400	> 10	> 400	> 400	> 400	> 400	> 400	> 10
COc1cc(O)c2c(c1)CCc1cc(O)ccc1-2 [LUSIANTHRIDIN]	> 400	> 400	> 10	> 400	> 400	> 10	> 400	> 400	> 400	> 400	> 400	> 10
COc1cc(CCc2cc(O)cc(O)c2)ccc1O [TRISTIN]	385 (≈ 100 µg/mL)	96.2 (≈ 25 µg/mL)	> 10	385 (≈ 100 µg/mL)	192 (≈ 50.1 µg/mL)	> 10	96.2 (≈ 25 µg/mL)	96.2 (≈ 25 µg/mL)	96.2 (≈ 25 µg/mL)	192 (≈ 50.1 µg/mL)	96.2 (≈ 25 µg/mL)	> 10
COc1cc(O)cc2c1-c1c(O)cccc1CC2 [HIRCINOL]	> 400	> 400	> 10	> 400	> 400	> 10	> 400	> 400	> 400	> 400	> 400	> 10
COc1cc(O)c2c(c1)CCc1cccc(O)c1-2	> 400	> 400	> 10	> 400	> 400	> 10	> 400	> 400	> 400	> 400	> 400	> 10
COc1cc(O)cc(CCc2ccccc2)c1	110 (≈ 25 µg/mL)	110 (≈ 25 µg/mL)	> 10	219 (≈ 50.1 µg/mL)	> 400	> 10	110 (≈ 25 µg/mL)	110 (≈ 25 µg/mL)	110 (≈ 25 µg/mL)	219 (≈ 50.1 µg/mL)	219 (≈ 50.1 µg/mL)	> 10
COc1c(O)cc2ccc3cc(O)ccc3c2c1OC [NUDOL]	> 400	> 400	> 10	> 400	> 400	> 10	> 400	> 400	> 400	> 400	> 400	> 10
COc1cc2c(c(OC)c1O)-c1ccc(O)cc1CC2 [FLAVANTHRIDIN]	> 400	> 400	> 10	> 400	> 400	> 10	> 400	> 400	> 400	> 400	> 400	> 10
COc1cc(O)c2c(c1)CCc1cc(O)c(-c3c(O)c4cccc(O)c4c4c(OC)cc(OC)cc34)cc1-2	> 400	> 400	> 10	> 400	> 400	> 10	> 400	> 400	> 400	> 400	> 400	> 10
COc1cc(O)c2c(c1)CCc1cc(O)c(-c3cc4cccc(O)c4c4c(OC)cc(O)cc34)cc1-2	> 400	> 400	> 10	> 400	> 400	> 10	> 400	> 400	> 400	> 400	> 400	> 10
COC1=CC(=O)c2c(ccc3cc(O)c(O)cc23)C1=O	> 400	> 400	> 10	> 400	> 400	> 10	> 400	> 400	> 400	> 400	> 400	> 10
COc1cc(O)c2c(c1)CCc1cc(O)c(-c3c(OC)cc4c(c3O)-c3ccc(O)cc3CC4)cc1-2	> 400	> 400	> 10	> 400	> 400	> 10	> 400	> 400	> 400	> 400	> 400	> 10
COC1=CC(=O)C[C@]2(CCc3cccc(O)c32)C1=O	> 400	> 400	9.4	> 400	> 400	9.8	> 400	> 400	> 400	> 400	> 400	9.9
COc1cc(OC)c2c(cc(O)c3cccc(O)c32)c1-c1ccc(O)c2c1ccc1cc(O)cc(OC)c12	> 400	> 400	> 10	> 400	> 400	> 10	> 400	> 400	> 400	> 400	> 400	> 10
O=C1C=CC(=O)C2=C1CCc1cc(O)ccc12	> 400	> 400	> 10	> 400	> 400	> 10	> 400	> 400	> 400	> 400	> 400	> 10
CCCN(CCOc1c(Cl)cc(Cl)cc1Cl)C(=O)n1ccnc1 [PROCHLORAZ]	33.3 (≈ 12.5 µg/mL)	66.7 (≈ 25.1 µg/mL)	–	133 (≈ 50.2 µg/mL)	33.3 (≈ 12.5 µg/mL)	–	66.7 (≈ 25.1 µg/mL)	33.3 (≈ 12.5 µg/mL)	133 (≈ 50.2 µg/mL)	133 (≈ 50.2 µg/mL)	66.7 (≈ 25.1 µg/mL)	–
COc1c(O)cc2ccc3c(OC)c(O)ccc3c2c1OC	> 400	> 400	> 10	> 400	> 400	> 10	> 400	> 400	> 400	> 400	> 400	> 10
COc1cc(O)c2c(c1)CCc1cc(Oc3cc(OC)c(O)c4c3CCc3cc(O)ccc3-4)ccc1-2	> 400	> 400	> 10	> 400	> 400	> 10	> 400	> 400	> 400	> 400	> 400	> 10
